Activity calls are given as the source filed them.
Experiments:
[1] = molecular target: Cannabinoid receptor 1 (Homo sapiens, UniProt P21554); assay: Displacement of [3H]CP55940 from recombinant human CB1R expressed in CHO cell membranes incubated for 90 mins; set-up: species or system Membrane
[2] = tested on: Mus musculus; assay: In vivo agonist activity at CB1R in BALB/c mouse assessed as reduction in spontaneous locomotion at 5 mg/kg, ip measured after 1 hr by rotarod test; assay type: functional, organism-based
In short: (§1)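 BALB/c mice given 5 mg/kg i.p. in DMSO (20 µL), tested 1 h later. Rectal temperature change from basal; catalepsy by bar test (4 cm bar, 120 s cut-off); locomotion by rotarod latency to fall at 4 rpm (120 s cut-off, 3 trials); analgesia by hot plate at 54-56 °C, first paw lick or shake. n = 5-20 per group.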

[3] = molecular target: Cannabinoid receptor 2 (Homo sapiens, UniProt P34972); assay: Displacement of [3H]CP55940 from recombinant human CB2R expressed in CHO cell membranes incubated for 90 mins; set-up: species or system Membrane
Cannabinoid receptor 2, sequence (P34972 whole entry): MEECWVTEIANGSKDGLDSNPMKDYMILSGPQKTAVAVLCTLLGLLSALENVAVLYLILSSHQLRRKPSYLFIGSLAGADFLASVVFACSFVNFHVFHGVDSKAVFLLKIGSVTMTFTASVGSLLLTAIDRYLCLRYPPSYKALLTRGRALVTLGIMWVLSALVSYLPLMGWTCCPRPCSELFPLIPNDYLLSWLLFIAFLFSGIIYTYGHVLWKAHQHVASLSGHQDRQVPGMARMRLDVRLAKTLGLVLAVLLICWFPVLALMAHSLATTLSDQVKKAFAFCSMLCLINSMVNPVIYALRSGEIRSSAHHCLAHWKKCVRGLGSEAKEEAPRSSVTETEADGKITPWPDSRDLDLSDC

[4] = tested on: Mus musculus; assay: In vivo agonist activity at CB1R in BALB/c mouse assessed as catalpesy-like behaviour by measuring increase in immobility time at 5 mg/kg, ip measured after 1 hr by bar test; assay type: functional, organism-based; in short: as §1
[5] = molecular target: T1, Lysophosphatidylserine lipase ABHD12 (Homo sapiens, UniProt Q8N2K0); assay: Inhibition of human ABHD12 expressed in HEK293 cells using 2-OG as substrate preincubated for 30 mins followed by substrate addition and measured after 5 mins by liquid scintillation spectroscopy; assay type: cell-based
T1 sequence (Q8N2K0 whole entry): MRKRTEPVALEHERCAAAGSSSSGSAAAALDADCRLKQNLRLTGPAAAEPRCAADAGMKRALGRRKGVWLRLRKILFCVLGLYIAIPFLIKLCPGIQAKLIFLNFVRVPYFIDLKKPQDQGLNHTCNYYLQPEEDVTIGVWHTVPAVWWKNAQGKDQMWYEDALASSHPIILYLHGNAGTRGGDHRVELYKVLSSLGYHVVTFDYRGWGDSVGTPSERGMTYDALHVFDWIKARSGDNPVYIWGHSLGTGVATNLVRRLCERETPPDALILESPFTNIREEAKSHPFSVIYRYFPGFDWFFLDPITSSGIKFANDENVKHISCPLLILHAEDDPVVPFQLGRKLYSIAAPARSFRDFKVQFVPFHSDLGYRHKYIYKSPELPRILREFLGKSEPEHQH
In short: (§2)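 Homogenates (40 µg) from HEK293 stably expressing hABHD6 or hABHD12 pre-incubated with compound 30 min at 37 °C in […], 0.1% BSA, pH 7.6; then 10 μM 2-OG for 5 min at 37 °C. Aqueous phase tritium counted after CHCl3:MeOH stop; no-enzyme blanks and non-transfected HEK293 hydrolysis subtracted. Controls WWL70 10 μM, THL 20 μM.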

[6] = molecular target: T2, Fatty-acid amide hydrolase 1 (Homo sapiens, UniProt O00519); assay: Inhibition of FAAH in human U937 cells using [ethanolamine-1-3H]AEA as substrate preincubated for 15 mins followed by substrate addition and measured after 15 mins by liquid scintillation spectroscopy; assay type: cell-based, U-937
T2 sequence (O00519 whole entry): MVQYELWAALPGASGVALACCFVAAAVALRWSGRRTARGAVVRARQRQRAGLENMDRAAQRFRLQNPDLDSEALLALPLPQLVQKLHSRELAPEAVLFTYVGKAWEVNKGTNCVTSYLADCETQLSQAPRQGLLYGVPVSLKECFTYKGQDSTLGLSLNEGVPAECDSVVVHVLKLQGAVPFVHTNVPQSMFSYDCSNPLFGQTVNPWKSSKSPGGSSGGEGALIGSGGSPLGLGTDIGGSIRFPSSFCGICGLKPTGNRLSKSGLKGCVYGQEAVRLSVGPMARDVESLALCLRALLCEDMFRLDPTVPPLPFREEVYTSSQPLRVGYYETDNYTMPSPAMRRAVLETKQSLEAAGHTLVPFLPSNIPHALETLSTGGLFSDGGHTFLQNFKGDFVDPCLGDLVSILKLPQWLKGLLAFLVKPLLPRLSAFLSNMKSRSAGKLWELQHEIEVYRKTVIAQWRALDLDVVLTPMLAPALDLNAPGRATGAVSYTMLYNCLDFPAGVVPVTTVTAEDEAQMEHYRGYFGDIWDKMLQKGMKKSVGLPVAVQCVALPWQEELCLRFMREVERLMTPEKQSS
In short: (§3)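 Intact U937 cells, 10^6 per condition, pre-incubated with compound 15 min at 37 °C with shaking (screen at 10 μM; full curves for hits). Substrate: 1 μM AEA with 1 nM [3H]AEA (FAAH) or 10 μM 2-OG with 5 nM [3H]2-OG (MAGL), 15 min at 37 °C. Stopped with CHCl3:MeOH 1:1, aqueous tritium counted; mean ± SD, ≥3 experiments in triplicate.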

[7] = molecular target: T3, Monoacylglycerol lipase ABHD6 (Homo sapiens, UniProt Q9BV23); assay: Inhibition of human ABHD6 expressed in HEK293 cells using 2-OG as substrate preincubated for 30 mins followed by substrate addition and measured after 5 mins by liquid scintillation spectroscopy; assay type: cell-based; in short: as §2
T3 sequence (Q9BV23 whole entry): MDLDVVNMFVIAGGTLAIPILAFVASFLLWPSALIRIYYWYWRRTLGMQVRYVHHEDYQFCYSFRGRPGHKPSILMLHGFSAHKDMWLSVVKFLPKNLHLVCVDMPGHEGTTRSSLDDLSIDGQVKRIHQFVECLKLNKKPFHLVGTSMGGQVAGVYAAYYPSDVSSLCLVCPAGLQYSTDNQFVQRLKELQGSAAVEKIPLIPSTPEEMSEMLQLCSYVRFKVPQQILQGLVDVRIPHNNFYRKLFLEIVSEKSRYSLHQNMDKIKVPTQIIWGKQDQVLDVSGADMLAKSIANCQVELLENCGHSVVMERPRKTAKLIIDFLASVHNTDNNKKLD

[8] = tested on: Mus musculus; assay: In vivo agonist activity at CB1R in BALB/c mouse assessed as induction of analgesia at 5 mg/kg, ip measured after 1 hr by hotplate test; assay type: functional, organism-based; in short: as §1
[9] = tested on: Mus musculus; assay: In vivo agonist activity at CB1R in BALB/c mouse assessed as reduction in body temperature at 5 mg/kg, ip measured after 1 hr by tetrad test; assay type: functional, organism-based; in short: as §1
[10] = molecular target: T4, Monoglyceride lipase (Homo sapiens, UniProt Q99685); assay: Inhibition of MAGL in human U937 cells using [glycerol-1,2,3-3H]2-OG as substrate preincubated for 15 mins followed by substrate addition and measured after 15 mins by liquid scintillation spectroscopy; assay type: cell-based, U-937; in short: as §3
T4 sequence (Q99685 whole entry): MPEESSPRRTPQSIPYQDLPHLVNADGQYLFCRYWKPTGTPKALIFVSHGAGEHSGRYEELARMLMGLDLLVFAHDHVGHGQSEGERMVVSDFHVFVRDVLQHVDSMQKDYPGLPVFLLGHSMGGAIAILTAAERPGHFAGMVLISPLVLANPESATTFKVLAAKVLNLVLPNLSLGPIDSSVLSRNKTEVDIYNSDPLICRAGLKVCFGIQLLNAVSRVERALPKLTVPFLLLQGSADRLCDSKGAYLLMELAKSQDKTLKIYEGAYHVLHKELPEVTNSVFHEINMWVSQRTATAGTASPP

Cannabinoid receptor 1, sequence (P21554 whole entry): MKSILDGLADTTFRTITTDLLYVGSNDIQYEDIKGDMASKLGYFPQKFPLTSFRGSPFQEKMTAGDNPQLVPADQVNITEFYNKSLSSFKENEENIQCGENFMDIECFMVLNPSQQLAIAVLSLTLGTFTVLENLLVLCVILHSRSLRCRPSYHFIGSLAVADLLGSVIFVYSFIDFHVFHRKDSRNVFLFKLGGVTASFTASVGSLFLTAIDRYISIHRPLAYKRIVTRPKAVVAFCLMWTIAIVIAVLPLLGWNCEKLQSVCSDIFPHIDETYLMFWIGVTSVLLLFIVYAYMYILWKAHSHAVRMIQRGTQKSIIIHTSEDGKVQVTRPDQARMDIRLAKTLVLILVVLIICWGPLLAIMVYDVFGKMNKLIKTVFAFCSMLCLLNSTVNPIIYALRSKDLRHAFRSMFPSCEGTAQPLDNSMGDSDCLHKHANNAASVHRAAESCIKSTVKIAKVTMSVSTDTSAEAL

Row | SMILES | Ki [1] | Activity [2] | Ki [3] | Activity [4] | IC50 [5] | IC50 [6] | IC50 [7] | Activity [8] | Activity [9] | IC50 [10]
1 | COc1ccc(-c2cc(C(=O)NC3CCCCCC3)c(=O)n(Cc3ccc(F)cc3)c2C)cc1 | 9.8 nM | inactive | 26.2 nM | inactive | > 10000 nM | 2000 nM | 530 nM | inactive | inactive | > 10000 nM
2 | Cc1c(Br)cc(C(=O)NC2CCCCCC2)c(=O)n1Cc1ccc(F)cc1 | 2.9 nM | Active | 1.5 nM | Active | > 10000 nM | 5900 nM | > 10000 nM | Active | Active | > 10000 nM
